From ChEMBL document CHEMBL1125363, “Novel piperidine sigma receptor ligands as potential antipsychotic drugs” (J Med Chem, 1992)

Assays:
[1] = target: Serotonin 2 (5-HT2) receptor (Mus musculus, UniProt Q02152+P34968+P35363); assay: In vitro binding affinity for serotonin 5-hydroxytryptamine (5-HT) 2 receptors; assay type: protein assay
[2] = target: D(2) dopamine receptor (Mus musculus, UniProt P61168); assay: In vitro binding affinity towards dopamine receptor D2
[3] = target: Sigma non-opioid intracellular receptor 1 (Mus musculus, UniProt O55242); assay: In vitro binding affinity for the mouse sigma opioid receptor
Chain of Sigma non-opioid intracellular receptor 1 (O55242 whole entry): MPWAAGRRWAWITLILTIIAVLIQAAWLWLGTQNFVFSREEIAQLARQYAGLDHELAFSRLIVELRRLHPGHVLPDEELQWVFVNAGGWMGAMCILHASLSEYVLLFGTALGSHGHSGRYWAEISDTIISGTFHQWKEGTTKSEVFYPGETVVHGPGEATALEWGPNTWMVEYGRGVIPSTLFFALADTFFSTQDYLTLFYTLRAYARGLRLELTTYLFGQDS

[4] = organism: Mus musculus; assay: Oral potency tested by using anti-mescaline test; assay type: functional
In short: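 Mice; mescaline was given to evoke hallucinogen-type behaviour, and the test compound was dosed orally to antagonise it. Potency is the ED50 in mg/kg po. Some ED50s are the average of three measurements.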

[5] = organism: Mus musculus; assay: Potency was tested using Anti mescaline test(Intra peritoneal); assay type: functional
In short: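 Mouse mescaline-antagonism test with the test compound given intraperitoneally. Read-out is the ED50 in mg/kg ip.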

Chain of D(2) dopamine receptor (P61168 whole entry): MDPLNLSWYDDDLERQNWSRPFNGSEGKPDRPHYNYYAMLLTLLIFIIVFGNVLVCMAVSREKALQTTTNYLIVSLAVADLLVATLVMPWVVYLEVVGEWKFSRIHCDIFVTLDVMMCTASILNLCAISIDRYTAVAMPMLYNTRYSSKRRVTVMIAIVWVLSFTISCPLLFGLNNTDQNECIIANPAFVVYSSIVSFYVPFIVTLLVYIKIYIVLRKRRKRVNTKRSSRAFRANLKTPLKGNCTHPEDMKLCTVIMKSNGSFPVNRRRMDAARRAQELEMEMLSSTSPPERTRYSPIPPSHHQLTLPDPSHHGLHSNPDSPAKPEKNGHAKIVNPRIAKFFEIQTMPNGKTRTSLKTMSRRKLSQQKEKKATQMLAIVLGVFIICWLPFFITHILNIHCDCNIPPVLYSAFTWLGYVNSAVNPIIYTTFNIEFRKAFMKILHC

SMILES	Ki [1] [nM]	IC50 [2] [nM]	Ki [3] [nM]	ED50 [4] [mg/kg]	ED50 [5] [mg/kg]
O=C(CC1CCN(CCc2ccccc2)CC1)c1ccc(F)cc1	8	42	8	4.1	
Fc1ccc(COCC2CCN(Cc3ccncc3)CC2)cc1.O=C(O)/C=C/C(=O)O		> 10000	2		< 10
O.O=C(CC1CCN(CCc2c[nH]c3ccccc23)CC1)c1ccc(F)cc1	3.6	7	26	< 10	
O.O=C(CC1CCN(Cc2ccccc2)CC1)c1ccc(CO)cc1	438	> 10000	31	> 30	
COc1ccc(COCC2CCN(Cc3ccccc3)CC2)cc1.O=C(O)/C=C\C(=O)O	287	26000	3.5	> 30	
CS(=O)(=O)c1ccc(OCC2CCN(CC3CC3)CC2)cc1	1135	> 10000	53	> 30	
O=C(O)/C=C\C(=O)O.c1ccc(CCCOC2CCN(Cc3ccccc3)CC2)cc1		8100	2		< 10
O.OCc1ccc(OCC2CCN(CC3CC3)CC2)cc1	> 100	> 10000	35	> 30	
COc1ccc(OCC2CCN(Cc3ccccc3)CC2)cc1	55	> 10000	3	> 30	
O=S(=O)(CC1CCN(CCC2CC2)CC1)c1ccc(F)cc1	745	> 10000	28	6.4	
O.O=C(O)/C=C\C(=O)O.c1ccc(CN2CCC(COc3cccnc3)CC2)cc1	> 10000	> 10000	5	> 30	
Fc1ccc(-c2ccc(OCC3CCN(CC4CC4)CC3)cc2)cc1	396	> 10000	83	< 30	
C[S+]([O-])c1ccc(C(=O)CC2CCN(Cc3ccccc3)CC2)cc1.O (stereo not given)	204	> 10000	53	> 30	
c1ccc(Oc2ccc(OCC3CCN(CC4CC4)CC3)cc2)cc1	584	> 10000	24	> 30	
CS(=O)(=O)c1ccc(C(=O)CC2CCN(Cc3ccccc3)CC2)cc1	116	> 10000	18	> 30	
O.OC(CC1CCN(Cc2ccccc2)CC1)c1ccco1 (stereo not given)	1323	> 10000	11	> 30	
O=C(O)/C=C\C(=O)O.c1ccc(CN2CCC(COC3CC3)CC2)cc1	> 10000	> 10000	2	> 30	
CN(C)c1cccc(OCC2CCN(CC3CC3)CC2)c1.O	1158	7330	5		< 10
COc1ccc(C(O)CC2CCN(Cc3ccccc3)CC2)cc1.Cl (stereo not given)	187	> 10000	20	> 30	
Cl.Fc1ccc(COCC2CCN(Cc3ccc(Cl)cc3)CC2)cc1	281		2		< 10
COc1cc(OCC2CCN(CC3CC3)CC2)cc(OC)c1OC.Cl	8706	> 10000	50	> 30	
Br.CN(C)c1ccc(C(=O)CC2CCN(CC3CC3)CC2)cc1.O	559	> 10000	33	30	
Cl.OC(CC1CCN(Cc2ccccc2)CC1)c1ccc(C(F)(F)F)cc1 (stereo not given)	> 100	> 10000	6	> 30	
Cl.Fc1c(F)c(F)c(OCC2CCN(CC3CC3)CC2)c(F)c1F	3356	5680	10	26.2	
Cl.OC(Cc1ccccc1)C1CCN(Cc2ccccc2)CC1 (stereo not given)	1603	8300	18	< 10	
CCNc1ccc(OCC2CCN(CC3CC3)CC2)cc1.Cl.O	> 10000	> 10000	33	> 30	

Second part, led by results:

Ki [1] [nM]	IC50 [2] [nM]	Ki [3] [nM]	SMILES	ED50 [4] [mg/kg]	ED50 [5] [mg/kg]
> 1000	4670	10	O.O=C(CC1CCN(Cc2ccccc2)CC1)c1ccc(C(F)(F)F)cc1	> 10	
31	2750	7	Fc1ccc(OCC2CCN(Cc3ccncc3)CC2)cc1.O	1.1	
272	3900	2	Fc1ccc(COCC2CCN(Cc3ccccc3)CC2)cc1.O=C(O)/C=C\C(=O)O	14	
15	179	2	CC1(CN2CCC(COc3ccc(F)cc3)CC2)CC1(Cl)Cl.O=C(O)/C=C/C(=O)O (stereo not given)	< 10	
101	806	7	O.OC(CC1CCN(CCc2ccccc2)CC1)c1ccc(F)cc1 (stereo not given)	< 10	
65	900	11	OC(Cc1ccc(F)cc1)C1CCN(CCCCc2ccccc2)CC1 (stereo not given)	18	
208	715	8	CSc1ccc(C(=O)CC2CCN(Cc3ccccc3)CC2)cc1	> 30	
3.3	10	9	O=C(CC1CCN(CCc2ccc(C(F)(F)F)cc2)CC1)c1ccc(F)cc1	< 10	
38	1070	8	Fc1ccc(CN2CCC(COc3ccc(F)cc3)CC2)cc1	5.9	
24	560	4	Fc1ccc(COCC2CCN(CCc3ccccc3)CC2)cc1.O=C(O)/C=C\C(=O)O	15	
24	945	5	CC1CC1CN1CCC(COc2ccc(F)cc2)CC1.O=C(O)/C=C\C(=O)O (stereo not given)	> 10	
> 100	3330	31	O.OC(CC1CCN(Cc2ccccc2)CC1)c1ccc2ccccc2c1 (stereo not given)	> 10	
> 100	4850	50	O.c1ccc2c(OCC3CCN(CC4CC4)CC3)ccnc2c1	19.2	
350	1930	2	FC(F)(F)c1ccc(OCC2CCN(Cc3ccccc3)CC2)cc1	6	
6	195	3	O=C(CC1CCN(Cc2ccc(C(F)(F)F)cc2)CC1)c1ccc(F)cc1	1.8	
53	3170	7	c1ccc(OCC2CCN(CC3CC3)CC2)cc1	30	
446	3720	5	O.OC(CC1CCN(Cc2ccccc2)CC1)c1cccs1 (stereo not given)	> 30	

Ki [1] [nM]	IC50 [2] [nM]	Ki [3] [nM]	SMILES	ED50 [4] [mg/kg]	ED50 [5] [mg/kg]
8.4	14	5	O=C(CC1CCN(CCc2ccc(Cl)cc2)CC1)c1ccc(F)cc1	1.8	
> 1000	1340	18	O.O=C(CC1CCN(Cc2ccccc2)CC1)c1ccc(O)cc1	> 30	
112	2350	34	c1cc2cc(OCC3CCN(CC4CC4)CC3)ccc2[nH]1	< 30	
118	4340	51	Fc1ccc(OCC2CCN(Cc3ccc4ccccc4c3)CC2)cc1	1.7	
290	4560	3	O.O=C(Cc1ccc(F)cc1)C1CCN(Cc2ccccc2)CC1.O=C(O)/C=C\C(=O)O	18	
32	111	4	Cl.Clc1ccc(OCC2CCN(CC3CC3)CC2)c(Cl)c1	2.9	
272	4390	5	Cl.O=[N+]([O-])c1ccc(OCC2CCN(Cc3ccccc3)CC2)cc1	14	
127	3350	3	Cl.Fc1ccc(COCC2CCN(CC3CCCCC3)CC2)cc1	> 10	
251	305		Cl.Fc1ccc(COCC2CCN(Cc3ccc4ccccc4c3)CC2)cc1		> 10
87	1650	8	Cl.Clc1ccc(OCC2CCN(CC3CC3)CC2)cc1Cl	3.3	
1883	1800	55	Br.COc1ccc(C(=O)CC2CCN(CC3CC3)CC2)cc1		> 10
500	3130	7	Cl.Oc1ccc(CN2CCC(COCc3ccc(F)cc3)CC2)cc1	> 10	
12	220	11	Br.O=C(CC1CCN(CCC2CC2)CC1)c1ccc(F)cc1	< 10	
25	219	22	Cl.Fc1ccc(COCC2CCN(Cc3cccc4ccccc34)CC2)cc1	12	
> 10000	970	15	COC(=O)c1ccc(COCC2CCN(Cc3ccccc3)CC2)cc1.Cl.O	> 30	
	1320	9	CCCCCN1CCC(COCc2ccc(F)cc2)CC1.Cl		< 10
> 1000	1570	8	Br.CC(C)(C)c1ccc(C(=O)CC2CCN(CC3CC3)CC2)cc1.O	> 30	
